A short description of test [1]: Inhibition of jack bean beta-D-mannosidase. Further details: species or system Canavalia ensiformis.
Test [2] can be described thus: Inhibition of sweet almonds beta-D-glucosidase. Also noted: species or system Prunus dulcis.
Test [3] can be described thus: Inhibition of yeast alpha-D-glucosidase. Also noted: species or system Saccharomyces. In outline:
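α-Glucosidase (500 units/mL) with p-nitrophenyl glucopyranoside (0.7 mM final) in 50 mM phosphate buffer pH 6.9, 1% v/v DMSO, 37 °C, 10 min, with or without a range of inhibitor concentrations. Stopped with an equal volume of 100 mM Na2CO3, and p-nitrophenol read at 400 nm. Rate taken from the linear slope of 1-min readings. IC50 derived by kinetic fitting.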

In the next test the test system is Canavalia ensiformis. Put plainly: Inhibition of jack bean beta-D-mannosidase at 800 uM.
For another test, the system named is Prunus dulcis. Put plainly: Inhibition of sweet almonds beta-D-glucosidase at 800 uM.

Calls of active or inactive are those of the source. The rule behind the calls is not given here.

What is called IC50 is the concentration at which inhibition is half-maximal. `CC(C)=CCc1c(O)c(CC=C(C)C)c2oc(-c3ccc4c(c3)OC(C)(C)C=C4)c(O)c(=O)c2c1O` [DORSILURIN C]: the IC50 in test [1] worked out at 358 µM; in test [2] it was 422 µM; in test [3] it was 11.2 µM.
With `CC(C)=CCc1ccc(-c2oc3c(CC=C(C)C)c(O)c(CC=C(C)C)c(O)c3c(=O)c2O)cc1O` [DORSILURIN F], the results for the IC50 in test [1], in test [2] and in test [3] were 192 µM, 117 µM and 4.13 µM, respectively.
Turning to `C=C(C)[C@@H](O)Cc1ccc(-c2oc3c(CC=C(C)C)c(O)c(CC=C(C)C)c(O)c3c(=O)c2O)cc1O` [DORSILURIN G], the IC50 came out at 232 µM in test [1], 431 µM in test [2] and 7.51 µM in test [3].
For the molecule `C=C(C)[C@@H](O)Cc1ccc(-c2oc3c(CC=C(C)C)c(O)c4c(c3c(=O)c2O)OC(C)(C)CC4)cc1O` [DORSILURIN H], in the test with Canavalia ensiformis, the result was inactive. In addition, the IC50 worked out at 671 µM in test [2] and 24 µM in test [3].
For `C=C(C)[C@@H](O)Cc1ccc(-c2oc3c4c(c(CC=C(C)C)c(O)c3c(=O)c2O)OC(C)(C)CC4)cc1O` [DORSILURIN I] the same measures were “inactive”, 431 µM and 21.5 µM.
Consider `CC(C)=CCc1ccc(-c2oc3c(CC=C(C)C)c(O)c4c(c3c(=O)c2O)OC(C)(C)CC4)cc1O` [DORSILURIN J], for which the IC50 is 518 µM in test [1], 317 µM in test [2] and 16.9 µM in test [3].
As to `CC(C)=CCc1ccc(-c2oc3c4c(c5c(c3c(=O)c2O)OC(C)(C)CC5)OC(C)(C)CC4)cc1O` [DORSILURIN K], the result in the test on Canavalia ensiformis and in the test with Prunus dulcis was inactive. Besides, the IC50 in test [3] came out at 44 µM.
For the molecule `OC[C@H]1NC[C@H](O)[C@@H](O)[C@@H]1O` [DUVOGLUSTAT], the IC50 in test [3] was 426 µM.
